Data reported in ChEMBL document CHEMBL4043093, “2-Oxo-3, 4-dihydropyrimido[4, 5-d]pyrimidinyl derivatives as new irreversible pan fibroblast growth factor receptor (FGFR) inhibitors” (Eur J Med Chem, 2017).

Key:
[1] = system: ALK tyrosine kinase receptor (Homo sapiens), Q9UM73 [C1156Y]; experiment: Inhibition of wild-type human partial length ALK C1156Y mutant (I1088 to E1409 residues) expressed in HEK293 cells assessed as residual activity at 1000 nM after 30 mins by Kinomescan method relative to control; format: cell-based
[2] = target: Bone morphogenetic protein receptor type-2 (Homo sapiens) (UniProt Q13873); experiment: Inhibition of wild-type human partial length BMPR2 (R179 to Q526 residues) expressed in HEK293 cells assessed as residual activity at 1000 nM after 30 mins by Kinomescan method relative to control; format: cell-based
Sequence of Bone morphogenetic protein receptor type-2 (Homo sapiens) (Q13873 whole entry, the tested form may be a part): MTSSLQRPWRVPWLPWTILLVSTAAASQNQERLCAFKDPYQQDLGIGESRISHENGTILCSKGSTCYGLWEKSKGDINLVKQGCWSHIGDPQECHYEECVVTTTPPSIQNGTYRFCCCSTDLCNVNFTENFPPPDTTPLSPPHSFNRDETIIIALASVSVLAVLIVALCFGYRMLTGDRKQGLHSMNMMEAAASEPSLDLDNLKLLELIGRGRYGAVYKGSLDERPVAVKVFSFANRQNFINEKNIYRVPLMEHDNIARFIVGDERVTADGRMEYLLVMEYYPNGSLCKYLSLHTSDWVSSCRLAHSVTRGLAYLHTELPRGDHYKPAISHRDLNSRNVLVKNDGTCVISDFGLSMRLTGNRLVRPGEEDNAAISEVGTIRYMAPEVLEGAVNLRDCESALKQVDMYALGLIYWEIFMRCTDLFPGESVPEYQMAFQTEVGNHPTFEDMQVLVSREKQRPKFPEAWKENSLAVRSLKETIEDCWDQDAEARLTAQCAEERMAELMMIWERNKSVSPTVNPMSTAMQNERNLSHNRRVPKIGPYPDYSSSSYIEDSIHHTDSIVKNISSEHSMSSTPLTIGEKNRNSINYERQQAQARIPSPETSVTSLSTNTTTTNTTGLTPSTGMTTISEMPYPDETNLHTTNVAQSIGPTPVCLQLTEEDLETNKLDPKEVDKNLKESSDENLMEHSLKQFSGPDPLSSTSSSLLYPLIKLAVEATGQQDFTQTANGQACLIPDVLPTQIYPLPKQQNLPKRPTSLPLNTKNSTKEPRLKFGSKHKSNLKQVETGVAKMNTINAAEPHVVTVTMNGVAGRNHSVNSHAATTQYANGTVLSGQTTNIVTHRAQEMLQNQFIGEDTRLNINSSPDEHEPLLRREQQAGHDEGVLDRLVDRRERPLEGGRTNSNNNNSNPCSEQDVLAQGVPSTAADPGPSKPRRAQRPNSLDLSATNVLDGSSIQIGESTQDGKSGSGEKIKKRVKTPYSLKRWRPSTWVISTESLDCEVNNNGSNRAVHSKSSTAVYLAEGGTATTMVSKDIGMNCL

[3] = system: Tyrosine-protein kinase ABL1 (Homo sapiens), P00519 [F317I]; experiment: Inhibition of human phosphorylated ABL1 F317I mutant (S229 to K512 residues) expressed in HEK293 cells assessed as residual activity at 1000 nM after 30 mins by Kinomescan method relative to control; format: cell-based
Method in brief: (§1)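 Single-point screen at a fixed 1 µM, run within a 456-kinase DiscoveRx KINOMEscan panel. Each kinase's read-out is Percent Control, i.e. signal relative to a control without compound. Hits were scored by a Percent Control < 35 cut-off, and an S(35) selectivity score was calculated across the non-mutant kinases.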

[4] = target: cGMP-dependent protein kinase 1 (Homo sapiens) (UniProt Q13976); experiment: Inhibition of wild-type human partial length PRKG1 (L339 to F686 residues) expressed in Escherichia coli BL21 assessed as residual activity at 1000 nM after 30 mins by Kinomescan method relative to control
[5] = system: Epidermal growth factor receptor (Homo sapiens), P00533 [UNDEFINED MUTATION]; experiment: Inhibition of human partial length EGFR L747-E749del/A750P mutant expressed in Escherichia coli BL21 assessed as residual activity at 1000 nM after 30 mins by Kinomescan method relative to control
Method in brief: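 KINOMEscan binding panel of 456 kinases, with the test compound at a single concentration of 1 µM. Read-out is Percent Control.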

[6] = target: Activin receptor type-1B (Homo sapiens) (UniProt P36896); experiment: Inhibition of wild-type human ACVR1B (S187 to I505 residues) expressed in Escherichia coli BL21 assessed as residual activity at 1000 nM after 30 mins by Kinomescan method relative to control; method in brief: as §1
[7] = target: Ephrin type-A receptor 7 (Homo sapiens) (UniProt Q15375); experiment: Inhibition of wild-type human partial length EPHA7 (Y608 to S912 residues) expressed in Escherichia coli BL21 assessed as residual activity at 1000 nM after 30 mins by Kinomescan method relative to control
[8] = target: Serine/threonine-protein kinase RIO1 (Homo sapiens) (UniProt Q9BRS2); experiment: Inhibition of wild-type human full length RIOK1 (M1 to K568 residues) expressed in Escherichia coli BL21 assessed as residual activity at 1000 nM after 30 mins by Kinomescan method relative to control
[9] = target: Serine/threonine-protein kinase BRSK2 (Homo sapiens) (UniProt Q8IWQ3); experiment: Inhibition of wild-type human full length BRSK2 (M1 to L674 residues) expressed in Escherichia coli BL21 assessed as residual activity at 1000 nM after 30 mins by Kinomescan method relative to control; method in brief: as §1
[10] = target: Peripheral plasma membrane protein CASK (Homo sapiens) (UniProt O14936); experiment: Inhibition of wild-type human partial length CASK (M1 to H315 residues) expressed in HEK293 cells assessed as residual activity at 1000 nM after 30 mins by Kinomescan method relative to control; format: cell-based
[11] = target: Ribosomal protein S6 kinase alpha-2 (Homo sapiens) (UniProt Q15349); experiment: Inhibition of wild-type human partial length C-terminal RSK2 kinase domain 2 (V402 to S715 residues) expressed in HEK293 cells assessed as residual activity at 1000 nM after 30 mins by Kinomescan method relative to control; format: cell-based
[12] = target: RAC-gamma serine/threonine-protein kinase (Homo sapiens) (UniProt Q9Y243); experiment: Inhibition of wild-type human partial length AKT3 expressed in Escherichia coli BL21 assessed as residual activity at 1000 nM after 30 mins by Kinomescan method relative to control
[13] = target: Mitogen-activated protein kinase kinase kinase 20 (Homo sapiens) (UniProt Q9NYL2); experiment: Inhibition of wild-type human partial length ZAK (M1 to L331 residues) expressed in Escherichia coli BL21 assessed as residual activity at 1000 nM after 30 mins by Kinomescan method relative to control
Sequence of Mitogen-activated protein kinase kinase kinase 20 (Homo sapiens) (Q9NYL2 2-800 limits assumed): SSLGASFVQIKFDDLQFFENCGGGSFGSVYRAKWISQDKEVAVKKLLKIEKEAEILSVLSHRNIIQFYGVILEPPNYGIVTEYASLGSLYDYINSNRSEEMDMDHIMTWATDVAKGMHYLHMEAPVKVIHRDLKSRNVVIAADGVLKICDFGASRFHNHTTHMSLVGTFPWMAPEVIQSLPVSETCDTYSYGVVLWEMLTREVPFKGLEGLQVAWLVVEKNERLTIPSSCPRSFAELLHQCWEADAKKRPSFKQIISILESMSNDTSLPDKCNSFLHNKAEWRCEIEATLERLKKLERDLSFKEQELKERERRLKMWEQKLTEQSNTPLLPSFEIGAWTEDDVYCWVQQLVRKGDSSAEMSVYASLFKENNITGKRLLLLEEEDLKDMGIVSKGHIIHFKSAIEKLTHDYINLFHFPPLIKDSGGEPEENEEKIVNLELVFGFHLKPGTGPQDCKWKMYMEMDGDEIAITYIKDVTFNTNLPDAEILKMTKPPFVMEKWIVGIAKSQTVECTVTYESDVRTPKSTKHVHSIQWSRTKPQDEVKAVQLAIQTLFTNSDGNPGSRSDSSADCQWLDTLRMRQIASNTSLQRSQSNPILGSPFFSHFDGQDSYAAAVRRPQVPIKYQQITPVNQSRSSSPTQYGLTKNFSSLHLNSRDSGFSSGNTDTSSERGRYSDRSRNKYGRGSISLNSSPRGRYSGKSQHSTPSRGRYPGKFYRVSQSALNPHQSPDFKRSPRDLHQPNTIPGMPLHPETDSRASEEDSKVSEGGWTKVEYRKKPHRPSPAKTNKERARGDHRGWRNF

[14] = target: Serine/threonine-protein kinase Nek11 (Homo sapiens) (UniProt Q8NG66); experiment: Inhibition of wild-type human partial length NEK11 (M1 to E313 residues) expressed in HEK293 cells assessed as residual activity at 1000 nM after 30 mins by Kinomescan method relative to control; format: cell-based
[15] = target: Ribosomal protein S6 kinase alpha-5 (Homo sapiens) (UniProt O75582); experiment: Inhibition of wild-type human partial length N-terminal RPS6KA5 kinase domain 1 expressed in Escherichia coli BL21 assessed as residual activity at 1000 nM after 30 mins by Kinomescan method relative to control
[16] = target: Mitogen-activated protein kinase 6 (Homo sapiens) (UniProt Q16659); experiment: Inhibition of wild-type human partial length ERK3 (M1 to P413 residues) expressed in Escherichia coli BL21 assessed as residual activity at 1000 nM after 30 mins by Kinomescan method relative to control
[17] = target: Tyrosine-protein kinase BTK (Homo sapiens) (UniProt Q06187); experiment: Inhibition of wild-type human full length BTK (M1 to S659 residues) expressed in HEK293 cells assessed as residual activity at 1000 nM after 30 mins by Kinomescan method relative to control; format: cell-based; method in brief: as §1
Sequence of Tyrosine-protein kinase BTK (Homo sapiens) (Q06187 whole entry, the tested form may be a part): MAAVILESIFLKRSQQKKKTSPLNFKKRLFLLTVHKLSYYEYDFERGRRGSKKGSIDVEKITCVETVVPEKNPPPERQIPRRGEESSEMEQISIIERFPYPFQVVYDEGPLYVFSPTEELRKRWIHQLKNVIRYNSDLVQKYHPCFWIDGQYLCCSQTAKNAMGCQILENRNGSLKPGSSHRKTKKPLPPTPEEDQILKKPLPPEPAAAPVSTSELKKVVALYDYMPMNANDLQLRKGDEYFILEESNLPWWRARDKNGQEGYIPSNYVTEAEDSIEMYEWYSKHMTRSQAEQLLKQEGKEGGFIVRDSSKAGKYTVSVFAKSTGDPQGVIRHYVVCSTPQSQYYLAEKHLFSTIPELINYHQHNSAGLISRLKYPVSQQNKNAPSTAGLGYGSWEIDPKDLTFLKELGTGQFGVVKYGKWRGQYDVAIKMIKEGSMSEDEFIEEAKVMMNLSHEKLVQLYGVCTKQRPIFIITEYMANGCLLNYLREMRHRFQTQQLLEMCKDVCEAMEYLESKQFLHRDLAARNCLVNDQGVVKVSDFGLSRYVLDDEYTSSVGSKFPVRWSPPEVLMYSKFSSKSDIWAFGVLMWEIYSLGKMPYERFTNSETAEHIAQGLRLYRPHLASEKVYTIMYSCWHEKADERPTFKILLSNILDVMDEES

[18] = target: Serine/threonine-protein kinase ICK (Homo sapiens) (UniProt Q9UPZ9); experiment: Inhibition of wild-type human partial length ICK (M1 to P314 residues) expressed in HEK293 cells assessed as residual activity at 1000 nM after 30 mins by Kinomescan method relative to control; format: cell-based
[19] = target: Casein kinase I isoform epsilon (Homo sapiens) (UniProt P49674); experiment: Inhibition of wild-type human full length CSNK1E (M1 to K416 residues) expressed in Escherichia coli BL21 assessed as residual activity at 1000 nM after 30 mins by Kinomescan method relative to control; method in brief: as §1
[20] = target: Proto-oncogene tyrosine-protein kinase ROS (Homo sapiens) (UniProt P08922); experiment: Inhibition of wild-type human partial length ROS1 (A1921 to N2240 residues) expressed in Escherichia coli BL21 assessed as residual activity at 1000 nM after 30 mins by Kinomescan method relative to control
Sequence of Proto-oncogene tyrosine-protein kinase ROS (Homo sapiens) (P08922 whole entry, the tested form may be a part): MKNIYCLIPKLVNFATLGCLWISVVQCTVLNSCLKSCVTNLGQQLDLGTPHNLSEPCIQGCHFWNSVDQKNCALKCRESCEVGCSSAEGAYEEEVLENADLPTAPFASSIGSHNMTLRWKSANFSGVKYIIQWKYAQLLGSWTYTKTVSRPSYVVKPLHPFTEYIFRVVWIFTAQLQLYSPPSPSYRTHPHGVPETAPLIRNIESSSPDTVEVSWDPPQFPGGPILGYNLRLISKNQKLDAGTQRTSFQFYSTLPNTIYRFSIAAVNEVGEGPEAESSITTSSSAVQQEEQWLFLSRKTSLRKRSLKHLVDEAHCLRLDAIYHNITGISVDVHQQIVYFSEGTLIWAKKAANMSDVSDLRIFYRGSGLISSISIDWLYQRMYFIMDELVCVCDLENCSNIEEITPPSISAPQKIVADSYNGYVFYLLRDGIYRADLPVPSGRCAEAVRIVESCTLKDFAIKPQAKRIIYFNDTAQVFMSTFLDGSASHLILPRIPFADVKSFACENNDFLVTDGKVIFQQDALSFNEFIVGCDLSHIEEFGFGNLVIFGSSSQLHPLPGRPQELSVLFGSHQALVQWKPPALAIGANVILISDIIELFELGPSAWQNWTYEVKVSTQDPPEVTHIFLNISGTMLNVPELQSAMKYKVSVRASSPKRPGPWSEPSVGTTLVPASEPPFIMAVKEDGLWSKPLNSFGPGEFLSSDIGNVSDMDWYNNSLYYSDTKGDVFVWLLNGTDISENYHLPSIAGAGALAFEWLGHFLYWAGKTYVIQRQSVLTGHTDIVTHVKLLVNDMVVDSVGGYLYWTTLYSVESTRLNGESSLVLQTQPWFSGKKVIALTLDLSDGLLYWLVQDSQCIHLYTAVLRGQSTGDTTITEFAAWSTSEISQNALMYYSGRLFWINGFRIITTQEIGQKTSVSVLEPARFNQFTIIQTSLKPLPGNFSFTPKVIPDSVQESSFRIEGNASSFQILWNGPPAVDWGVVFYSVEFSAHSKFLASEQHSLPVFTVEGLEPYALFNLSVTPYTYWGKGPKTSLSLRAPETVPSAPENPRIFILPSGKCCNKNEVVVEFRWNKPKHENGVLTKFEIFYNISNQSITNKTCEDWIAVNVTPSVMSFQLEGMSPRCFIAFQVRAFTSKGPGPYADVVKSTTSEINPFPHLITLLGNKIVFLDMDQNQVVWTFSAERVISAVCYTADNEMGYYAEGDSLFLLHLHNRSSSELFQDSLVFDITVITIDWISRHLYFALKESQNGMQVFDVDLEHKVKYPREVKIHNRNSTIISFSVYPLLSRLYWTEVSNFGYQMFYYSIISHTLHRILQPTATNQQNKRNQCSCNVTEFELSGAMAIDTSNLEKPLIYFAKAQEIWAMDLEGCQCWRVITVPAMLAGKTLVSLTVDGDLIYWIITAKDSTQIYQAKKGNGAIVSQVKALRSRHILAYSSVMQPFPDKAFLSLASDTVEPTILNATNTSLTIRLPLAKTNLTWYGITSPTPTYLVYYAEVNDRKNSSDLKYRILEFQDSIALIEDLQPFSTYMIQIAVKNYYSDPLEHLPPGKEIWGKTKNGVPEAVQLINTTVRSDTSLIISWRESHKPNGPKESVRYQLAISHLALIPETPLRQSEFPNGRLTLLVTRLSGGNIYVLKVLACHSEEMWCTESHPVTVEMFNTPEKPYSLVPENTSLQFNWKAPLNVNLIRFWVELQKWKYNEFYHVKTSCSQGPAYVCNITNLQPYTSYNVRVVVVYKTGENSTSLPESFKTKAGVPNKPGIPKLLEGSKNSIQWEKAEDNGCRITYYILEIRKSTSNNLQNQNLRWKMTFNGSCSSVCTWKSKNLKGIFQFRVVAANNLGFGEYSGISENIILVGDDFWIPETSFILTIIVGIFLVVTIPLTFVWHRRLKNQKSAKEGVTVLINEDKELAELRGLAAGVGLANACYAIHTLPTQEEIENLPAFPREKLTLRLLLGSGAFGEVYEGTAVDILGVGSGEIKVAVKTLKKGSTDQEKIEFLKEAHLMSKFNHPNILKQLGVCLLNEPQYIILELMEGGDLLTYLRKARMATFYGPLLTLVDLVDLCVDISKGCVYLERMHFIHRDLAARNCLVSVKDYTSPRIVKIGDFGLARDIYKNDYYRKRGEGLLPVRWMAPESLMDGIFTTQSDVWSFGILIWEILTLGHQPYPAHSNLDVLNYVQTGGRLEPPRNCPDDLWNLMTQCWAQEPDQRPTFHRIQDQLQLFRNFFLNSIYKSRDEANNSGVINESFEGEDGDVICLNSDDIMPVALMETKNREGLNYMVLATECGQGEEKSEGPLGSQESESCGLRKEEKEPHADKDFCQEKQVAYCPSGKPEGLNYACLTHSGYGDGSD

[21] = target: Interleukin-1 receptor-associated kinase 4 (Homo sapiens) (UniProt Q9NWZ3); experiment: Inhibition of wild-type human partial length IRAK4 (M1 to S460 residues) expressed in HEK293 cells assessed as residual activity at 1000 nM after 30 mins by Kinomescan method relative to control; format: cell-based
[22] = target: Serine/threonine-protein kinase Sgk1 (Homo sapiens) (UniProt O00141); experiment: Inhibition of wild-type human partial length SGK (I60 to L431 residues) expressed in HEK293 cells assessed as residual activity at 1000 nM after 30 mins by Kinomescan method relative to control; format: cell-based

SMILES: COc1cc(OC)c(Cl)c(N2Cc3cnc(Nc4ccc(F)cc4)nc3N(C3CCN(C(=O)/C=C/CN(C)C)CC3)C2=O)c1Cl
- Activity [1]: 68%
- Activity [2]: 96%
- Activity [3]: 99%
- Activity [4]: 100%
- Activity [5]: 96%
- Activity [6]: 100%
- Activity [7]: 99%
- Activity [8]: 99%
- Activity [9]: 99%
- Activity [10]: 96%
- Activity [11]: 96%
- Activity [12]: 96%
- Activity [13]: 98%
- Activity [14]: 100%
- Activity [15]: 99%
- Activity [16]: 100%
- Activity [17]: 99%
- Activity [18]: 100%
- Activity [19]: 100%
- Activity [20]: 95%
- Activity [21]: 100%
- Activity [22]: 100%
